The nature of series [1]: (§1) Metabolic stability in human liver microsomes assessed as parent compound remaining after 10 mins. The series is classed as ADME, microsome. The conditions noted are these: liver microsomes, read-out: Stability. The essentials:
(§2)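 Parent compound remaining after a 10 min incubation with human, mouse or rat liver microsomes.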
Background: Liver microsomes are a subcellular fraction often used to study metabolism.

Series [2] is described as follows: (§3) Metabolic stability in mouse liver microsomes assessed as parent compound remaining after 10 mins. The series is classed as ADME, microsome. The settings on record: liver microsomes, read-out: Stability. The method, boiled down:
as §2

The nature of series [3]: (§4) Metabolic stability in rat liver microsomes assessed as parent compound remaining after 10 mins. The conditions noted are these: liver microsomes, read-out: Stability. Format: ADME, microsome. The method, boiled down: as §2
Series [4] deals with T1, Nuclear receptor subfamily 1 group I member 2 (Homo sapiens, UniProt O75469).
T1 sequence (O75469 whole entry): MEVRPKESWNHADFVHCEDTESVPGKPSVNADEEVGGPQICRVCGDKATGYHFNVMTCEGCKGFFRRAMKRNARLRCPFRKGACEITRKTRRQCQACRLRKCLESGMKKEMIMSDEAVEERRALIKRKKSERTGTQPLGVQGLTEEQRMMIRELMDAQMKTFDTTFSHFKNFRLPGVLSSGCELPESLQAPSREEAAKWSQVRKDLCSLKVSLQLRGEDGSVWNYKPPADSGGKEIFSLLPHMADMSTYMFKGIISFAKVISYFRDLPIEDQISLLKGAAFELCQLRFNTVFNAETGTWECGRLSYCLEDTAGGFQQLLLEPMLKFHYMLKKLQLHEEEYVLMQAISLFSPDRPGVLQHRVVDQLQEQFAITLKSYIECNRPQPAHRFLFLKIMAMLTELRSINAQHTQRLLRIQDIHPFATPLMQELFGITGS
Kind of series: Activation of PXR (unknown origin). Format: ADME. The essentials:
(§5)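 PXR transactivation assay; EC50 and maximal activation (Ymax, % of control) reported.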

The target in series [5] is 11-beta-hydroxysteroid dehydrogenase 1 (Mus musculus, UniProt P50172).
Sequence of 11-beta-hydroxysteroid dehydrogenase 1 (P50172 whole entry): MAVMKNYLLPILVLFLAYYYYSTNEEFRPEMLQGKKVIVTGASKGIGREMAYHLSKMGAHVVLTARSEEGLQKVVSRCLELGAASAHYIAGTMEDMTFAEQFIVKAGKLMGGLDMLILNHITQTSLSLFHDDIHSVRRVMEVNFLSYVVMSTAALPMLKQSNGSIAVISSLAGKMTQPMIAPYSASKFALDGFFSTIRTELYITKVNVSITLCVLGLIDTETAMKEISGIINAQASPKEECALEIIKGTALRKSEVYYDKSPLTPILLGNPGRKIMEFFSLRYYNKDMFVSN
Series [6] has as its system Liver. The description is as §4. The conditions noted are these: microsomes, 10 min. Format: ADME, microsome. The method, boiled down:
as §2

Series [7] can be described thus: Metabolic stability in human liver microsomes assessed as UGT-mediated glucuronidation of compound by measuring half life in presence of UDPGA. Format: ADME. The essentials: (§6)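 Liver microsomal glucuronidation incubations in the presence of UDPGA; parent half-life determined.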
Series [8] in a line: Metabolic stability in mouse liver microsomes assessed as UGT-mediated glucuronidation of compound by measuring half life in presence of UDPGA. Format: ADME. The method, boiled down: as §6
In series [9] the target is PXR (Homo sapiens, UniProt O75469). Put plainly: Activation of PXR (unknown origin) relative to control. The series is classed as ADME. The essentials:
as §5

Series [10] concerns Mus musculus. Kind of series: In vivo inhibition of 11beta-HSD1 in po dosed non-fasting diet-induced obese mouse assessed as decrease in corticosterone excursion in plasma pretreated for 60 mins followed by DHC administration measured up to 120 mins by enzyme immunosorbent assay. The series is classed as functional. The method, boiled down:
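Nonfasting diet-induced obese male mice, groups of n = 6 matched for body weight; tail bleed at −60 min, then oral vehicle (0.5% Methocel, 0.1% Tween 80 in water) or drug. At 60 min, bleed and oral DHC 10 mg/kg. Bleeds at 30, 60 and 120 min post-DHC. Plasma corticosterone measured by enzyme immunosorbent assay; drug levels in terminal bleed.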

Series [11] can be described thus: Inhibition of cynomolgus monkey 11beta-HSD1. More on the design: species or system Macaca fascicularis.
The test system of series [12] is Liver. The description is as §1. The series is classed as ADME, microsome. The conditions noted are these: microsomes, 10 min. The method, boiled down:
as §2

Series [13] relates to Liver. Described as §3. The series is classed as ADME, microsome. The settings on record: microsomes, 10 min. The method, boiled down:
as §2

As to `O=C(CC1(c2ccc(F)cc2)C2CC3CC1CC(O)(C3)C2)N1CC(O)C1` (configuration not stated), the remaining at 10 min was 100% in series [1], 80 to 100% in [2] and 82 to 85% in [3]. The concentration giving a half-maximal response (EC50) in series [4] is above 50 µM.

For the molecule `NC(=O)C12CC3CC(C1)C(CC(=O)N1CC(O)C1)(c1ccc(F)cc1)C(C3)C2` (configuration not stated), the remaining at 10 min in series [1] is 82 to 100%; in series [2] it was 73 to 77%; in series [3], 62 to 79%. For the same molecule, in series [4], the EC50 is above 50 µM.

`O=C(CC1(c2ccc(F)cc2)C2CC3CC(C2)CC1C3)N1CC[C@H]1CO` (some centres not stated): in [5], the IC50 was found to be 1850 nM.

Consider `O=C(CC1(c2ccccn2)C2CC3CC1CC(C2)C3O)N1CC(O)C1` (racemic), for which the figures for the remaining at 10 min in series [1], in series [2] and in [3] were 100%, 93% and 90%, respectively.

Consider `O=C(CC1(c2ccccc2)C2CC3CC1CC(C2)C3O)N1CC(O)C1` (racemic) [BMS-816336], for which, in series [5], the half-maximal inhibitory concentration (IC50) worked out at 68 nM. In addition, the remaining at 10 min in series [1] was determined as 88%; in [2], 82%. In addition, the Stability in series [6] is reported as 72%.

Regarding `O=C(CC1(c2cccnc2)C2CC3CC1CC(C2)C3O)N1CC(O)C1` (racemic), the remaining at 10 min in [1] amounted to 86%; in [2], 58%; in [3], 92%.

For `COC12CC3CC(C1)C(CC(=O)N1CC(O)C1)(c1ccc(F)cc1)C(C3)C2` (configuration not stated), the remaining at 10 min lay within 27 to 72% in [1], 17 to 55% in [2] and 6 to 14% in series [3]. This molecule also displayed a half-maximal effective concentration (EC50) in series [4] above 50 µM.

As to `Fc1ccc(C2(Cc3nnn[nH]3)C3CC4CC(C3)CC2C4)cc1` (configuration not stated), the half-life was above 120 min in [7] and above 60 min in series [8].

On to `O=C(CC1(c2ccc(F)cc2)C2CC3CC(C2)CC1C3)N1CC[C@@H]1CO` (some centres not stated), for which, in series [5], the IC50 amounted to 12 nM.

Take `O=C(CC1(c2ccc(-c3ccc(F)cc3)cc2)C2CC3CC1CC(C2)C3O)N1CC(O)C1` (racemic): the remaining at 10 min worked out at 39% in series [1], 10% in series [2] and 5% in series [3].

`O=C(CC1(c2ccc(F)cc2)C2CC3CC(C2)CC1(O)C3)N1CC(O)C1` (racemic): the remaining at 10 min in series [1] was 25%; in [2] it was 11%; in series [3], 2%. Also, the EC50 in [4] was above 50 µM.

Turning to `Cc1cccc(C2(CC(=O)N3CC(O)C3)C3CC4CC2CC(C3)C4O)c1` (racemic), the remaining at 10 min stood at 84% in [1], 54% in series [2] and 22% in series [3].

As for `Cc1ccccc1C1(CC(=O)N2CC(O)C2)C2CC3CC1CC(C2)C3O` (racemic), the remaining at 10 min in [1] is 62%; in [2] it was 77%; in series [3] it was 25%.

In series [5], `O=C(CC1(c2ccc(F)cc2)C2CC3CC1CC(C2)C3O)N1CC(O)C1` (racemic) came in with an IC50 of 43 nM. Besides, the remaining at 10 min in series [1] is 95%; in series [2] it was 92%. Further, in series [6], the Stability came out at 88%. Moreover, the EC50 in series [4] is above 50 µM. Besides, in series [9], the Emax amounted to 4%.

On to `N#CC12CC3CC(C1)C(CC(=O)N1CC(O)C1)(c1ccc(F)cc1)C(C3)C2` (configuration not stated), for which the remaining at 10 min in series [1] turned out to be 62%; in series [2], 42%; in series [3], 46%. The molecule further came in with an EC50 in series [4] above 50 µM.

For the molecule `O=C(CC1(c2cccc(Cl)c2)C2CC3CC1CC(C2)C3O)N1CC(O)C1` (racemic), the remaining at 10 min in [1] turned out to be 85%; in series [2] it was 66%; in [3] it was 37%.

For the molecule `NC(=O)CC1(c2ccc(F)cc2)C2CC3CC(C2)CC1C3` (configuration not stated), the half-life in [7] and in series [8] was above 120 min in each case.

As for `NC(=O)C1C2CC3CC1CC(C2)C3(CC(=O)N1CC(O)C1)c1ccc(F)cc1` (racemic), the remaining at 10 min in series [1] was 100%; in series [2] it was 99%; in [3], 92%.

With `CC1(O)C2CC3CC(C2)C(CC(=O)N2CC(O)C2)(c2ccc(F)cc2)C1C3` (racemic), the results for the remaining at 10 min in [1], in series [2] and in series [3] were 41%, 17% and 23%, respectively. The concentration for a half-maximal effect (EC50) in series [4] is above 50 µM.

In the case of `COc1ccc(C2(CC(=O)N3CC(O)C3)C3CC4CC2CC(C3)C4O)cc1` (racemic), the remaining at 10 min in [1] was 98%; in series [2], 71%; in series [3], 70%.

Take `O=C(CC1(c2ccncc2)C2CC3CC1CC(C2)C3O)N1CC(O)C1` (racemic): the remaining at 10 min in series [1] amounted to 92%; in series [2] it was 94%; in [3], 100%.

Consider `O=C(CC1(c2ccc(F)cc2)C2CC3CC1CC(F)(C3)C2)N1CC(O)C1` (configuration not stated), for which the remaining at 10 min is 38 to 69% in series [1], 13 to 38% in [2] and 5 to 9% in [3]. Further, the concentration for a half-maximal effect (EC50) in series [4] was above 25 µM.

Turning to `CS(=O)(=O)c1ccc(C2(CC(=O)N3CC(O)C3)C3CC4CC2CC(C3)C4O)cc1` (racemic), the remaining at 10 min in [1] amounted to 100%; in series [2] it was 100%; in series [3], 98%.

Regarding `O=C(CC1(c2ccccc2)C2CC3CC1CC(C2)C3O)N1CC(O)C1` (stereo in doubt; form 2), the inhibition result in series [10] was “Dose-dependent effect”.

As for `N#Cc1ccc(C2(CC(=O)N3CC(O)C3)C3CC4CC2CC(C3)C4O)cc1` (racemic), the remaining at 10 min in [1] worked out at 100%; in series [2], 87%; in series [3], 95%.

Regarding `O=C(CC1(c2ccc(-c3ccncc3)cc2)C2CC3CC1CC(C2)C3O)N1CC(O)C1` (racemic), the figures for the remaining at 10 min in [1], in series [2] and in series [3] were 28%, 42% and 53%, respectively.

Regarding `O=C(CC1(c2ccc(C(F)(F)F)cc2)C2CC3CC1CC(C2)C3O)N1CC(O)C1` (racemic), the remaining at 10 min in [1] is 57%; in series [2], 71%; in [3], 0%.

Regarding `O=C(CC1(c2ccc(F)cc2)C2CC3CC1CC(C2)C3O)N1CC(O)C1` (stereo in doubt), the values for the IC50 in [5] and in [11] were 150 nM and 24.8 nM, respectively. Further, the figures for the Stability in series [12], in series [13] and in [6] were 85%, 78% and 58%, respectively.

In series [4], `O=C(CC1(c2ccc(F)cc2)C2CC3CC(C2)CC1C3)N1CC(O)C1` (configuration not stated) yielded an EC50 of 6.7 µM. In addition, in series [9], the Emax came out at 37%.

For the molecule `O=C(CC1(c2ccccc2)C2CC3CC1CC(C2)C3O)N1CC(O)C1` (stereo in doubt; form 1), the midpoint of inhibition in [11], the IC50, lay at 16 nM. Also, the figures for the Stability in series [12], in series [13] and in series [6] were 89%, 65% and 36%, respectively.

As for `O=C(CC1(C2CCCCC2)C2CC3CC1CC(C2)C3O)N1CC(O)C1` (racemic), the values for the remaining at 10 min in series [1], in series [2] and in [3] were 100%, 24% and 14%, respectively.

As for `N#CC1C2CC3CC1CC(C2)C3(CC(=O)N1CC(O)C1)c1ccc(F)cc1` (racemic), the values for the remaining at 10 min in [1], in series [2] and in [3] were 53%, 47% and 27%, respectively.

In series [11], `O=C(CC1(c2ccc(F)cc2)C2CC3CC1CC(C2)C3O)N1CC(O)C1` (single isomer, unassigned; enantiomer 2) came in with an IC50 of 6.9 nM. Besides, the Stability in series [12] was found to be 90%; in series [13], 82%; in [6], 75%.

Take `Cc1ccc(C2(CC(=O)N3CC(O)C3)C3CC4CC2CC(C3)C4O)cc1` (racemic): the figures for the remaining at 10 min in series [1], in series [2] and in [3] were 75%, 72% and 26%, respectively.

With `O=C(CC1(Cc2ccccc2)C2CC3CC1CC(C2)C3O)N1CC(O)C1` (racemic), the figures for the remaining at 10 min in series [1], in [2] and in [3] were 63%, 33% and 3%, respectively.

As to `CC1(O)C2CC3CC1CC(C2)C3(CC(=O)N1CC(O)C1)c1ccc(F)cc1` (racemic), the remaining at 10 min in series [1] was 84%; in series [2], 66%; in [3], 47%.

For the molecule `O=C(CC1(c2ccc(Cl)cc2)C2CC3CC1CC(C2)C3O)N1CC(O)C1` (racemic), the remaining at 10 min in series [1] worked out at 81%; in series [2] it was 73%; in series [3], 58%.

As usually defined, the EC50 is the concentration needed to bring the measured effect to its halfway point. A word on the IC50: it is the concentration that inhibits the measured activity by half. The term half-life denotes the time needed for the level to fall by half in the phase considered. Broadly, the Emax is the size of the effect at its maximum, as opposed to the concentration needed.

(Values after ChEMBL document CHEMBL4014336 (J Med Chem, 2017).)
